Test results: PubChem BioAssay AID1325 (NMMLSC, 2008)
The campaign covered roughly 190,000 compounds. About 200 (0.11%) were called active. Many of the other results were omitted from the sample, so actives are more common in it than they were. Unmarked numbers belong to inactive results.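 Rule for the calls: active = inhibition above 80%; inactive = the rest.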

biological target: Broad substrate specificity ATP-binding cassette transporter ABCG2 (Homo sapiens) (UniProt Q9UNQ0); assay: ABCG2 efflux pump inhibitors, primary screen, multiplex with ABCB1, IgMXP3 cells, flow cytometry (AID 1325); conditions: JC-1 efflux, at 6.6 µM, active compounds read high;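 note: 0% = DMSO and 100% = nicardipine control wells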
Sequence (Q9UNQ0 whole entry, looked up): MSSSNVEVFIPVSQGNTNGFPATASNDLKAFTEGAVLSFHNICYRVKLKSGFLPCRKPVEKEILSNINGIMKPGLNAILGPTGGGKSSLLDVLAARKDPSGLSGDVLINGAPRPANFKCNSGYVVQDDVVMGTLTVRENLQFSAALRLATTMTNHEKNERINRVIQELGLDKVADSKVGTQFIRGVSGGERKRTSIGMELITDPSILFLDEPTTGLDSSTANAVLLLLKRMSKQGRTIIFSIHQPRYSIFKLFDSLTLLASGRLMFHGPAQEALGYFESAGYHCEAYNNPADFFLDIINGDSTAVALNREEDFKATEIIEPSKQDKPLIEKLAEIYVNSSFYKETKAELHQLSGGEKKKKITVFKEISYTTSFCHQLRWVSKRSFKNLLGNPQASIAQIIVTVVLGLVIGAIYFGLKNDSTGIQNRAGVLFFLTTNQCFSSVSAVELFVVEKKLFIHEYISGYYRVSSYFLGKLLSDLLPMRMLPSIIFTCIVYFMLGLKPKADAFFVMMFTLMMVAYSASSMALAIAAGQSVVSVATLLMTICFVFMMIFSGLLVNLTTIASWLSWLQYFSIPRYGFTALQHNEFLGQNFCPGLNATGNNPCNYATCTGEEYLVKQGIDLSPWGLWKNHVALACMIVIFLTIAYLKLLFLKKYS
Outline: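 material = IgMXP3 (ABCG2) plus far-red-tagged CCRF-Adr (ABCB1) cells | amount = 3 million cells/mL, equal mix of both lines | also added = JC-1 transporter substrate | dosing = one concentration, 6.6 µM final | schedule = 10 min at 25 °C | measured by = flow cytometric JC-1 green MFI at 530 nm | read-out basis = percent efflux inhibition, scaled nicardipine 100% to DMSO 0%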

Row | Structure (SMILES) | inhibition
1 | COc1ccc(-c2nn(CCC#N)cc2C(=O)O)cc1 | 12.1%
2 | Cc1cc(OCc2cc(C(=O)O)oc2C)c2c3c(c(=O)oc2c1)CCCC3 | -0.16%
3 | COC(=O)COc1cc(C)cc2oc(=O)c3c(c12)CCCC3 | 85.8% (active)
4 | Cc1ccc(-c2nc3ccccc3c(=O)n2-c2ccc(Br)cn2)cc1 | 4.52%
5 | CN(C)C(=O)Oc1cc(=O)n2c3c(cccc13)CCC2 | 8.26%
